Only some compounds are listed: those with a hit (about 3.2% of all), similar ones and a draw of the others.
DSG3 Ab inh: inhibitors of pemphigus antibody binding to DSG3, primary screen, biochemical, bead-based, flow cytometry, scFv-GFP; Desmoglein-3 (Homo sapiens), P32926; actives 0.48% (n = 310,000); DSG3-coupled beads, scFv-anti-DSG3-GFP binding; active compounds read low; binding (percent of control), % at 10 µM;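 active = binding more than 3 SD below its plate's average and above zero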;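 note: hits lower antibody fragment binding to DSG3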
MEKK2wt PB1 HTS: modulators of MEK5 binding to wildtype MEKK2, primary screen, biochemical, multiplex bead flow cytometry, Alexa488-MEK5 | AID 1531, 2009 | actives 1.1% (n = 290,000) | Alexa488-MEK5 binding to MEKK2 WT; actives lie on both sides | binding response (% of control), % at 10 µM | Mitogen-activated protein kinase kinase kinase 2 (Homo sapiens), Q9Y2U5; in the data active = binding response below about 67% or above about 130%
MEKK2mut PB1 HTS: MEK5 binding signal on mutant MEKK2 PB1, primary screen, biochemical, multiplex bead flow cytometry, Alexa488-MEK5; AID 1530, 2009; Alexa488-MEK5 binding to MEKK2 mutant; percent response, % at 10 µM; actives 0.35% (n = 290,000); in the data active = percent response above about 24%, passing the limit was not always enough
UBC13 polyUb: UBC13 polyubiquitin chain formation inhibitors, primary screen, biochemical, TR-FRET, uHTS; AID 485273, 2010; Ubiquitin-conjugating enzyme E2 N (Homo sapiens), P61088; inhibition, % at 20 µM; actives 0.47% (n = 330,000); in the data active = inhibition above about 45%, passing the limit was not always enough
Apaf1 inhib: inhibitors of human Apaf-1 apoptosome, primary screen, biochemical, DEVD-Rh110 fluorescence, uHTS | reconstituted apoptosome caspase-3 activity | inhibition, % at 20 µM | actives 0.71% (n = 330,000); active = inhibition of at least 40% at 20 µM;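 note: plate controls were DMSO wells for no effect and DEVD-CHO caspase inhibitor wells for full effect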
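Medium: Hepes buffer, pH 7.5 / System: biochemical Apaf-1 apoptosome reconstitution / Measured by: Rh110 fluorescence, excitation 480 nm, emission 540 nm / Times: compound with Apaf-1, dATP, procaspase-3 30 min, then 50 min reaction, room temperature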
MEKK3 PB1 HTS: modulators of MEKK3-MEK5 PB1 binding, primary screen, biochemical, wildtype MEKK3, multiplex bead flow cytometry, Alexa488-MEK5 | Mitogen-activated protein kinase kinase kinase 3 (Homo sapiens), Q99759 | bead-based flow cytometry, Alexa488-MEK5 binding to MEKK3; actives lie on both sides; 0 = blocked by unlabeled MEK5, 100 = vehicle | AID 1529, 2009 | actives 1.4% (n = 290,000) | binding response (% of control), % at 10 µM;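 active = binding response more than 3 SD above or below the average of its plate-row segment, actives on both sides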;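 note: Alexa488 bead fluorescence after subtracting the streptavidin-only scavenger bead signal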
Target sequence (Q99759 whole entry, looked up): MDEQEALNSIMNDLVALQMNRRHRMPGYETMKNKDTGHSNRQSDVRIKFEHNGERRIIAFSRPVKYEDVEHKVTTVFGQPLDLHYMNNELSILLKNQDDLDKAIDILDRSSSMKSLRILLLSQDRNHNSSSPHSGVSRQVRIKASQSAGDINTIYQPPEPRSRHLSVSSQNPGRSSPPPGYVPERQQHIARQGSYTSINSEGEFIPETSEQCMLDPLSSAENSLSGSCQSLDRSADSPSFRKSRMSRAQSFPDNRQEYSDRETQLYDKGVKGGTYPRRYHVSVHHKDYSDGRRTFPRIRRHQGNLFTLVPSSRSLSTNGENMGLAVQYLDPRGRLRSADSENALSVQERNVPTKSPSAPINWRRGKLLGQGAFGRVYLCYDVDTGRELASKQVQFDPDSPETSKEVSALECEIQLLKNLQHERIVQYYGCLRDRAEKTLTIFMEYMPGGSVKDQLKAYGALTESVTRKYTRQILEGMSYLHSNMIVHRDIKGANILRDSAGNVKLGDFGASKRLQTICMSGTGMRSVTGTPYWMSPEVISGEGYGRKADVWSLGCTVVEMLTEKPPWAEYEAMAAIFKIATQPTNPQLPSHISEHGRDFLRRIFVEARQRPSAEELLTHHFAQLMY
MEKK2wt confirm: modulators of MEK5 binding to wildtype MEKK2, confirmation, biochemical, single concentration, multiplex bead flow cytometry. shares compounds with MEKK3 PB1 HTS. Alexa488-MEK5 binding to MEKK2 WT; actives lie on both sides. binding response (% of control), % at 10 µM. actives 2.4% (n = 5,900). AID 1892, 2009; in the data active = binding response below about 16% or above about 210%; inactive = in between
MEKK2mut-MEK5: mutant MEKK2 PB1-MEK5 binding signal retest – biochemical, single concentration, multiplex bead flow cytometry, confirmation. shares compounds with MEKK3 PB1 HTS. Alexa488-MEK5 binding to MEKK2 mutant. percent response, % at 10 µM. actives 2% (n = 5,900); in the data active = percent response mostly above about 71%, no sharp cut-off; inactive = mostly below about 38%;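 note: higher means compound restores mutant binding toward wildtype level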
MEKK3-MEK5 inh: MEKK3 wild-type PB1 binding to MEK5, inhibitors, confirmation, biochemical, bead multiplex flow cytometry, single concentration, wildtype; shares compounds with MEKK3 PB1 HTS; actives 1.8% (n = 5,900); binding response (% of control), % at 10 µM; Alexa488-MEK5 binding to MEKK3; active compounds read low;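 active = binding response below 72% of control, or above a set upper limit, though filed actives all read lower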;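 note: 100% = DMSO only wells and 0% = binding blocked by excess unlabeled MEK5; lower values mean stronger disruption of MEK5 binding to MEKK3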
The depositor's hits bear a star; [ ] = another dose, or the depositor's remark.

CC1=C(C)CC2(C(=O)NC(=S)NC2=O)C(C)C1 (centres undefined) was read as DSG3 Ab inh 90.
`C=C1C(=O)O[C@@H]2C[C@@H](C)[C@@H]3C4OC4C(=O)[C@@]3(C)[C@@H](O)[C@H]12` (some centres undefined) gave DSG3 Ab inh 101, MEKK2wt PB1 HTS 70, MEKK2mut PB1 HTS 4, UBC13 polyUb -3, Apaf1 inhib -4, MEKK3 PB1 HTS 69*[inhibitor], MEKK2wt confirm 97, MEKK2mut-MEK5 -5 and MEKK3-MEK5 inh 101.
CN1CC=C(/C=C/c2ccc(-c3ccccc3)cc2)CC1 was read as MEKK2wt PB1 HTS 167*, MEKK2mut PB1 HTS 10, UBC13 polyUb 15, Apaf1 inhib 23, MEKK3 PB1 HTS 110, MEKK2wt confirm 163, MEKK2mut-MEK5 30 and MEKK3-MEK5 inh 104.
For c1ccc(Cn2ccnc2)cc1 the results were DSG3 Ab inh 104, MEKK2wt PB1 HTS 97, MEKK2mut PB1 HTS 2, UBC13 polyUb -8, Apaf1 inhib 14 and MEKK3 PB1 HTS 90.
For COC(=O)C1=C(c2ccc(S(C)(=O)=O)cc2)C[C@@H]2CC[C@H]1N2C(=O)NCCS(C)=O (some centres undefined) the results were DSG3 Ab inh 106, MEKK2wt PB1 HTS 98, MEKK2mut PB1 HTS -3, UBC13 polyUb 0, Apaf1 inhib -3 and MEKK3 PB1 HTS 96.
`CCOc1cc2c(cc1OCC)-n1cccc1C(c1ccc(OC(F)F)cc1)NC2` (centres undefined) gave DSG3 Ab inh 93, MEKK2wt PB1 HTS 124, MEKK2mut PB1 HTS 9, UBC13 polyUb 9, Apaf1 inhib 14 and MEKK3 PB1 HTS 107.
Screening Cc1ccc(Cl)cc1N1CCN(CCN)CC1 returned DSG3 Ab inh 102, MEKK2wt PB1 HTS 139*, MEKK2mut PB1 HTS 40*, UBC13 polyUb 9, Apaf1 inhib 9, MEKK3 PB1 HTS 108, MEKK2wt confirm 128, MEKK2mut-MEK5 12 and MEKK3-MEK5 inh 100.
For C=CCn1c(O)c(C(CC)=NCCC2=CCCCC2)c(=O)[nH]c1=O the results were MEKK2wt PB1 HTS 96, MEKK2mut PB1 HTS -5, UBC13 polyUb -5, Apaf1 inhib 16 and MEKK3 PB1 HTS 99.
COc1cccc(C2CC3C(=O)C=CC2N3Cc2ccccc2)c1 (centres undefined) was read as DSG3 Ab inh 103, MEKK2wt PB1 HTS 105, MEKK2mut PB1 HTS 1, UBC13 polyUb -11, Apaf1 inhib 15, MEKK3 PB1 HTS 157*, MEKK2wt confirm 98, MEKK2mut-MEK5 -9 and MEKK3-MEK5 inh 99.
Screening CCCCn1c(C)c(C(=O)O)c2cc(OC)ccc21 returned DSG3 Ab inh 100, MEKK2wt PB1 HTS 85, MEKK2mut PB1 HTS -7, UBC13 polyUb 0, Apaf1 inhib -6, MEKK3 PB1 HTS 81*[inhibitor], MEKK2wt confirm 107, MEKK2mut-MEK5 8 and MEKK3-MEK5 inh 103.
For CN1C[C@H](CNC(=O)OCc2ccccc2)C[C@@H]2c3cccc4c3c(cn4C)C[C@H]21 the results were DSG3 Ab inh 109, MEKK2wt PB1 HTS 158*, MEKK2mut PB1 HTS 14, UBC13 polyUb -8, Apaf1 inhib 27, MEKK3 PB1 HTS 116, MEKK2wt confirm 140, MEKK2mut-MEK5 10 and MEKK3-MEK5 inh 99.
Screening CC/C(=N\N1CCN(C)CC1)c1c(O)[nH]c(=O)[nH]c1=O returned DSG3 Ab inh 103, MEKK2wt PB1 HTS 105, MEKK2mut PB1 HTS 0, UBC13 polyUb 1, Apaf1 inhib 2, MEKK3 PB1 HTS 140*, MEKK2wt confirm 104, MEKK2mut-MEK5 4 and MEKK3-MEK5 inh 100.
C=C1C(=O)OC2CC(C)C3C=CC(=O)C3(C)C(O)C12 (centres undefined) was read as DSG3 Ab inh 95.
For CN1CCN(c2ccc(Cl)cc2N)CC1 the results were DSG3 Ab inh 103, MEKK2wt PB1 HTS 101, MEKK2mut PB1 HTS -4, UBC13 polyUb -8, Apaf1 inhib -6 and MEKK3 PB1 HTS 97.
For O=C(Nc1ccccc1)N1Cc2ccccc2-n2nncc2C1 the results were DSG3 Ab inh 102.
COc1ccc(C(CC(=O)N2CCC3(CC2)OCCO3)NS(=O)(=O)c2ccc(C)cc2)cc1 (centres undefined) was read as DSG3 Ab inh 100, MEKK2wt PB1 HTS 88, MEKK2mut PB1 HTS -11, UBC13 polyUb 3, Apaf1 inhib 1, MEKK3 PB1 HTS 78*[inhibitor], MEKK2wt confirm 102, MEKK2mut-MEK5 7 and MEKK3-MEK5 inh 105.
S=C(NCCc1ccccc1)NCCc1cnc[nH]1 was read as DSG3 Ab inh 103, MEKK2wt PB1 HTS 100, MEKK2mut PB1 HTS 3, UBC13 polyUb -4, Apaf1 inhib 2 and MEKK3 PB1 HTS 98.
Cc1ccccc1-[n+]1c(-c2ccccc2)cc(-c2ccccc2)cc1-c1ccccc1 was read as DSG3 Ab inh 108, UBC13 polyUb 30 and Apaf1 inhib 10.

Screening data: PubChem BioAssay, several laboratories
